Experimental data collected from several papers.
Lines come from different studies, so protocols differ.
CTSV: Cathepsin L2 (CTSV, Homo sapiens, UniProt O60911)
PKN1: Serine/threonine-protein kinase N1 (PKN1, Homo sapiens, UniProt Q16512)
NUAK2: NUAK family SNF1-like kinase 2 (NUAK2, Homo sapiens, UniProt Q9H093)

SMILES	target	assay	conditions	endpoint	value
N=C(N)c1ccc2cc(OC(=O)c3ccc(N=C(N)N)cc3)ccc2c1	CTSV	enzyme activity, inhibitor	10 µM	inhibition	27%
CC(=O)c1c(O)c(C)c(O)c(Cc2c(O)c3c(c(C(=O)/C=C/c4ccccc4)c2O)OC(C)(C)C=C3)c1O	PKN1	enzyme activity, inhibitor	1 µM	activity vs control	84%
Cc1nn(C)cc1-c1nc2c(N3CCN(Cc4ccc(Cl)cc4)CC3)c(Cl)cnc2[nH]1	NUAK2	binding, competition with immobilised ligand	1 µM	remaining binding	32%
Nc1ncc(-c2nc(N3CCOCC3)nc(N3CCOCC3)n2)c(C(F)F)n1	Ribosomal protein S6 kinase alpha-6, N-terminal kinase domain (RPS6KA6, Homo sapiens, UniProt Q9UK32)	binding, competition with immobilised ligand	10 µM	remaining binding	48%
COc1ncccc1-c1cnn2ccc(N3CCN(C(=O)OC(C)C)CC3)nc12	NUAK2	binding, competition with immobilised ligand	1 µM	remaining binding	100%
CC(C)C[C@H](NC(=O)[C@H]1O[C@@H]1C(=O)O)C(=O)NCCCCN=C(N)N	CTSV	enzyme activity, inhibitor	50 nM	inhibition	57%
COc1ccc2c(c[n+](C)c3c4cc5c(cc4ccc23)OCO5)c1OC	PKN1	enzyme activity, inhibitor	1 µM	activity vs control	86%
CN(C)C(=O)COC(=O)Cc1ccc(OC(=O)c2ccc(NC(=N)N)cc2)cc1	Matrix metalloproteinase-9 (MMP9, Homo sapiens, UniProt P14780, Q279R)	enzyme activity, inhibitor	10 µM	inhibition	8%
O=c1[nH]c2ccccc2n1C1CCN(Cc2ccc(-c3nc4cc5nc[nH]c5cc4nc3-c3ccccc3)cc2)CC1	PKN1	enzyme activity, inhibitor	1 µM	activity vs control	77%
